Experimental data: article PMC10925246 (bioRxiv, 2024)
Ends that are not written are not given here.

Experiments:
[1] = Solubility of synthetic loop peptides in solvents; assay type: physicochemical; conditions: lyophilized synthetic peptide, acetylated and amidated
How it was run: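 Synthetic outer-loop peptides were N-acetylated and C-amidated, ≥95% HPLC purity, and stored lyophilized at −80°C. Each was […] as required before competition binding at 0–250 µM.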

P. aeruginosa PA14 [2] = assay type: cell-based, Pseudomonas aeruginosa; conditions: for minimum inhibitory concentration (MIC): PA14, CFU assay
PotH = target: T1, PotH (Escherichia coli, UniProt P31135); assay type: binding, E. coli; conditions: overnight 4°C, 0.15 M NaCl; eluted with 0.5 and 1 M KCl, not 0.3 M KCl; n = 3 experiments
T1 sequence (P31135 1-317): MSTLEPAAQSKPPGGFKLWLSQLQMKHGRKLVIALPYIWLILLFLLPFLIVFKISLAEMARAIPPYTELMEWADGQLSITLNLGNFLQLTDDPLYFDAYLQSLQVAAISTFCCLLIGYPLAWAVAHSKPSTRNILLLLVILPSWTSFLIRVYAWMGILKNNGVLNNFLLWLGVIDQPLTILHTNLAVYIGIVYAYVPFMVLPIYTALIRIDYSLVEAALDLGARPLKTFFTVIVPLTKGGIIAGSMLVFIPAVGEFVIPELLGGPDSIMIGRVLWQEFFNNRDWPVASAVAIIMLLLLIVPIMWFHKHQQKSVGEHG
How it was run: (§1)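 Cys-extended test peptide (2 mg) was coupled to SulfoLink resin in 50 mM Tris pH 8.5, 5 mM EDTA, 3 h room temperature. His-tagged transporter was Ni-Sepharose purified (4 h, 4°C; imidazole elution) and applied to the column; the flowthrough was collected. Columns were washed with 10 mM HEPES, 0.05% dodecyl-maltoside, 0.15 M KCl, then step-eluted with 0.3, 0.5, 1.0 M KCl. Unboiled fractions went to 4–20% SDS-PAGE and anti-His (1 µg/ml, overnight 4°C) western with IRDye secondary.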

thrombin = thrombin (Homo sapiens, UniProt P00734); test: N-104 affinity column screen of human tears, thrombin western blot; assay type: binding; conditions: pooled human basal tears, 5 hours 4°C, KCl elution, anti-thrombin western blot
How it was run: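 Basal tears were collected 5 min on Schirmer strips after 0.5% proparacaine, eluted at 4°C in phosphate-buffered saline and pooled (170 µl). The pool was diluted fivefold with protease inhibitors, agarose-precleared, and split by protein between test-peptide and control-peptide columns for 5 h at 4°C. Elution was 0.3/0.5/1.0 M KCl; the 0.5 M eluate went to MS (human UniProt search). Unboiled fractions: 4–20% SDS-PAGE, polyclonal anti-thrombin 1 µg/ml overnight 4°C, LI-COR detection.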

P. aeruginosa PA14 [3] = test: N-104 resistance assay over 30 generations; assay type: cell-based, Pseudomonas aeruginosa; conditions: through 30 generations, sub-MIC and MIC exposure; n = 2 experiments
FeoB = assay type: binding, P. aeruginosa PAO1; conditions: overnight 4°C, 0.15 M NaCl; eluted with 0.5 and 1 M KCl, not 0.3 M KCl; n = 3 experiments
How it was run: as §1

[4] = system: PA14 feoB, potH and yaiW transposon mutants; test: CFU killing assay of PA14 transposon mutants; assay type: cell-based, Pseudomonas aeruginosa; conditions: 10^6 cfu/ml, 30 mOsm/l; n = 3 experiments
How it was run: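 Suspensions were exposed to test peptide or left untreated ~8 h at 35°C. 2 µl were spotted on LB agar, with or without selective antibiotic, incubated overnight at 37°C and imaged; n = 3 experiments.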

[5] = system: PA14 pathogenesis in C. elegans N2; test: C. elegans - PA14 liquid infection; assay type: in vivo, Caenorhabditis elegans; conditions: SYTOX Orange uptake of dead worms
How it was run: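 Young adult worms (raised from L1 on NGM with E. coli OP50 at room temperature, washed off in M9, pelleted 1200×g 2 min) were placed ~50 per well in 150 µl 90% M9/10% LB. They were incubated aerobically with an equal volume of PA14, feoB/potH/yaiW transposon mutants, or OP50, diluted to 10^7 cfu/ml and pre-treated with 50 µM test peptide for 5 h at 35°C. After 3 days, equal volume 6 µM SYTOX Orange was added; imaged next day, transmitted and 535/610 nm fluorescence.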

[6] = system: ^14C-spermidine uptake by PA14; test: Polyamine transport assay; assay type: cell-based, Pseudomonas aeruginosa; conditions: 10 and 25 µM, 45 min 35°C pretreatment, n = 3 experiments
How it was run: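 PA14 (0.8×10^8 cfu in 100 µl dilute phosphate saline) was pre-incubated 45 min at 35°C with or without 10 or 25 µM test peptide. Cells were then given 1 µl of 10 mM [1,4-14C]spermidine stock (0.1 mCi/ml) for 15 min at 35°C. Pellets were washed four times with phosphate-buffered saline and counted by liquid scintillation, last wash also counted. Molecules per cell were estimated from a spermidine standard curve.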

P. aeruginosa PA14 [7] = test: Polyamine toxicity for PA14; assay type: cell-based, Pseudomonas aeruginosa; conditions: 10^6 cfu/ml PA14, 30 mOsm/l, alamarBlue; n = 3 experiments

Ac-INIGGALQP-NH2 [FeoB outer loop 1 synthetic peptide]
solubility in water and organic solvents [1]: not water, DMSO, methanol, isopropanol nor acetonitrile soluble
solvent in which the peptide dissolved [1]: formic or acetic acid

Ac-GAFFGQGGA-NH2 [FeoB outer loop 3 synthetic peptide]
solubility in water and organic solvents [1]: not water, DMSO, methanol, isopropanol nor acetonitrile soluble
solvent in which the peptide dissolved [1]: ammonia water and acetic acid

Ac-AQKLLKKFSSLKPWA [N-104:L114S]
minimum inhibitory concentration (MIC) (P. aeruginosa PA14 [2]): 2 µM

Ac-AQKLLKKFSLSKPWA [N-104:L115S]
minimum inhibitory concentration (MIC) (P. aeruginosa PA14 [2]): 2 µM

Ac-AQKLLKKFSLLKPWA [N-104]
binding of His tagged PotH to column immobilized peptide (PotH): high affinity ligation
capture of thrombin from human tears by column immobilized peptide (thrombin): binds
development of resistance of PA14 (P. aeruginosa PA14 [3]): No stable resistance
dependence of PA14 killing efficacy on osmolarity (P. aeruginosa PA14 [2]; two osmolalities (30 and 300 mOsm/l)): efficacy diminishes as osmolarity increases
binding of His tagged FeoB to column immobilized peptide (FeoB): high affinity ligation
killing of PA14 transposon mutant lacking YaiW [4]: partially resistant
effect of peptide alone on C. elegans [5]: no apparent effect

EDASSDSTGADPAQEAGTSKPNEE-NH2 [C-95]
binding of His tagged PotH to column immobilized peptide (PotH): Neither bound
capture of thrombin from human tears by column immobilized peptide (thrombin): None bound
binding of His tagged FeoB to column immobilized peptide (FeoB): Neither bound

Ac-AKAGKGMHGGVPGG-NH2 [N-80/C-25]
effect on ^14C-spermidine uptake [6]: almost similar inhibitory effect

NCCCCNCCCN [spermidine]
effect of exogenous polyamine on N-104 bactericidal activity (P. aeruginosa PA14 [2]; PA14, 5 µM N-104 plus polyamine at or below 100 µM, n = 3 experiments): inhibited N-104 bactericidal activity in a concentration-dependent manner
concentrations toxic for PA14 (P. aeruginosa PA14 [7]): greater than 100 µM
